Measurements as given in ChEMBL document CHEMBL1122366, “Potential antiatherosclerotic agents. 3. Substituted benzoic and non benzoic acid analogues of cetaben” (1983).

Key:
Rattus norvegicus [1] = test: In vivo sterol lowering activity when dosed as 0.01 % of the diet; type: functional
In short: (§1)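 Normal rats were dosed in the diet. Serum sterol and triglyceride levels were measured and expressed as the mean percent of control values. Significance versus control was reported at p < 0.05, 0.01 and 0.001.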

Rattus norvegicus [2] = test: In vivo triglyceride lowering activity dosed at 0.10 % of the diet.; type: functional; in short: as §1
[3] = molecular target: T1, Sterol O-acyltransferase 1 (Rattus norvegicus) (UniProt O70536); test: In vitro inhibition of acyl coenzyme A:cholesterol acyltransferase; parameters: concentration or dose not given beside the values; details: concentration not given here
T1 sequence (whole entry): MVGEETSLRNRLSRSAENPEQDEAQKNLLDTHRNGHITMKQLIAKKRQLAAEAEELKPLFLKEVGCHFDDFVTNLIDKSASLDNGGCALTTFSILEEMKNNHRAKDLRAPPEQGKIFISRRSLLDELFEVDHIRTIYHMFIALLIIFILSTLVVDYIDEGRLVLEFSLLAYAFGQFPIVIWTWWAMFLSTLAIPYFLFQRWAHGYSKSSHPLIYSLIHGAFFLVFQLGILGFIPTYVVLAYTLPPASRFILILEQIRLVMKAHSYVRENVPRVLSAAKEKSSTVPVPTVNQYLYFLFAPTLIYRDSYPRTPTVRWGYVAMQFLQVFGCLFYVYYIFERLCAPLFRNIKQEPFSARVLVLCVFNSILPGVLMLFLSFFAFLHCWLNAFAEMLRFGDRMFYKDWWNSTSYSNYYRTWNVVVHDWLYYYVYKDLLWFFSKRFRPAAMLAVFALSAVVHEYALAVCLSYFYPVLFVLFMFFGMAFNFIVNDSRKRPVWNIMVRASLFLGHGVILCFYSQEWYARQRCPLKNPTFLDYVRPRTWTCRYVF
In short: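 Enzyme fatty acyl-CoA:cholesterol acyltransferase (ACAT), assayed in vitro at a single drug concentration of 5.2 μg/mL. The value is the mean percent inhibition of enzyme activity.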

Rattus norvegicus [4] = test: In vivo triglyceride lowering activity when dosed as 0.01 % of the diet; type: functional; in short: as §1
Rattus norvegicus [5] = test: In vivo triglyceride lowering activity when dosed at 0.03 % of the diet; type: functional; in short: as §1
Rattus norvegicus [6] = test: In vivo sterol lowering activity at dose of 0.10 % of the diet; type: functional; in short: as §1
Rattus norvegicus [7] = test: In vivo sterol lowering activity when dosed as 0.03 % of the diet; type: functional; in short: as §1

Structure (SMILES)	serum sterol level, % of control (Rattus norvegicus [1]) [%]	serum triglyceride, percent of control (Rattus norvegicus [2]) [%]	inhibition [3] [%]	serum triglyceride level, percent of control (Rattus norvegicus [4]) [%]	serum triglyceride level, percent of control (Rattus norvegicus [5]) [%]	serum sterol level, percent of control (Rattus norvegicus [6]) [%]	serum sterol level, percent of control (Rattus norvegicus [7]) [%]	Diet (Rattus norvegicus [5]) [%]
CCCCCCCCCCCCCCCCNc1ccc(C2OCCO2)cc1	<85	<47	0	100	82	<71	<77	
CCCCCCCCCCCCCCCCNc1ccc(C(C)(C)C(=O)O)cc1	93	116	< 27	109	121	107	111	
CCCCCCCCCCCCCCCCNc1ccc(C(=O)OC2COC(c3ccccc3)OC2)cc1 (centres undefined)	95	78	0	103		99	91	68
CCCCCCCCCCCCCCCCN(C=O)c1ccc(C(=O)OCC)cc1	101	75	9	102	90	96	117	
CCCCCCCCCCCCCCCCNc1ccc(C(=O)NS(=O)(=O)c2ccc([N+](=O)[O-])cc2)cc1	105	108	< 43	92	<79	<82	94	
CCCCCCCCCCCCCCCCNc1ccc(C(=O)O)c(OCCCCCCCCCCCCCCCC)c1	90	84	6	126	82	95	99	
CCCCCCCCCCCCCCCCNc1ccc(C2=NCCCO2)cc1	97	<68	2	99	127	<87	100	
CCCCCCCCCCCCCCCCNc1ccc(C(=O)O)cc1C	94	101	1	75	96	<91	92	
CCCCCCCCCCCCCCCCNc1ccc(C(C)=O)cc1	129	78	14	84	88	98	119	
CCCCCCCCCCCCCCCCNc1csc(C(=O)O)c1	98	79	70	112	103	98	101	
CCCCCCCCCCCCCCCCNc1ccc(C(=O)N2CCCCCC2)cc1	110	68	< 61	72	90	106	105	
CCCCCCCCCCCCCCCCNc1ccc(C(=O)OCC(O)COC(=O)c2cccnc2)cc1 (centres undefined)	103	<63	0	93	83	84	108	
